# Experimental data reported in ChEMBL document CHEMBL1123281, “Synthesis and rat lens aldose reductase inhibitory activity of some benzopyran-2-ones” (J Med Chem, 1986).
# Columns and labels:
# [1] = biological target: T1, Aldo-keto reductase family 1 member B1 (Rattus norvegicus, UniProt P07943); experiment: Compound was tested for inhibitory concentration against rat lens aldose reductase (noncompetitive inhibition type)
# Procedure, shortened: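 Crude supernatant from 50 rat lenses homogenized in distilled water, centrifuged 10 000 rpm, 10 min, 0–5 °C. Read-out was NADPH decrease at 340 nm over 5 min in 0.1 M phosphate pH 6.2, 0.104 mM NADPH, 10 mM DL-glyceraldehyde. IC50 came from least-squares log dose–response fits, using ≥4 concentrations ×4 replicates. Inhibition type was read from double-reciprocal plots with 0.0625–1.0 mM substrate.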
# [2] = biological target: T1, Aldo-keto reductase family 1 member B1; experiment: Compound was tested for inhibitory concentration against rat lens aldose reductase (uncompetitive inhibition type)
# [3] = biological target: Aldo-keto reductase family 1 member B1 (Rattus norvegicus) (UniProt P07943); experiment: Compound was tested for percent inhibition at 10 e-4 M against rat lens aldose reductase
# Procedure, shortened: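 Single-concentration screen at 100 μM against crude rat lens supernatant. The reaction mix was 0.1 M phosphate pH 6.2, 0.104 mM NADPH and 10 mM DL-glyceraldehyde, started with substrate. NADPH loss was followed at 340 nm for 5 min, with inhibitor included in the blanks. Percent inhibition compares the rate with a substrate-only control. Final Me2SO was ≤1%.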
SMILES,IC50 [1],IC50 [2],further results
CC(=O)Oc1ccc2c(CC(=O)O)cc(=O)oc2c1,61 µM,,
CCc1ccc2c(CC(=O)O)cc(=O)oc2c1,,0.24 µM,
O=C(O)Cc1cc(=O)oc2ccccc12,,0.6 µM,
COC(=O)Cc1cc(=O)oc2cc(O)ccc12,,38 µM,
Cc1cc(=O)oc2cc(Cl)ccc12,,,inhibition [3]: 10%
O=C(O)Cc1cc(=O)oc2cc(O)ccc12,0.15 µM,,
COc1ccc2c(C)cc(=O)oc2c1,,,inhibition [3]: 21%
COc1ccc2c(/C=C/C(=O)O)cc(=O)oc2c1,,4.4 µM,
COc1ccc2c(C(=O)O)cc(=O)oc2c1,,11 µM,
O=C(O)Cc1cc(=O)oc2cc(O)cc(O)c12,0.26 µM,,
O=C(O)Cc1cccc2ccccc12,32 µM,,
NC(=O)Cc1cc(=O)oc2cc(O)ccc12,,10 µM,
COc1ccc2c(CC(=O)O)cc(=O)oc2c1,0.37 µM,,
CC(=O)Oc1ccc2c(C)cc(=O)oc2c1,,,inhibition [3]: 13%
COc1ccc2c(CCC(=O)O)cc(=O)oc2c1,2.1 µM,,
O=C(O)Cc1cc(=O)oc2cc(Cl)ccc12,,0.56 µM,
Cc1cc(=O)oc2ccc(O)cc12,,,inhibition [3]: 22%
CCc1ccc2c(C)cc(=O)oc2c1,,,inhibition [3]: 16%
Cc1cc(=O)oc2ccccc12,,,inhibition [3]: 19%
O=C(O)Cc1cc(=O)oc2ccc3ccccc3c12,,0.02 µM,
O=C(O)Cc1cc(=O)oc2c1ccc1ccccc12,,0.14 µM,

# More lines, main results first:
IC50 [1],IC50 [2],SMILES,further results
17 µM,,"Cc1cc(=O)oc2cc(O)cc(O)c12 [5,7-DIHYDROXY-4-METHYLCOUMARIN]",
,10 µM,Cc1cc(=O)oc2c(O)c(O)ccc12 [4-METHYLDAPHNETIN],
62 µM,,Cc1cc(=O)oc2cc(O)ccc12 [HYMECROMONE],
